MsrA act: activates bovine MsrA enzyme | AID 602163 | purified bovine MsrA, absorbance read-out | 360,000 tested, 0.3% active | activation, % at 10.6 µM; in the data active = activation above about 7.5%
TbMetRS inhib: Trypanosoma brucei MetRS inhibition | purified T. brucei MetRS, ATP depletion, Kinase-Glo luminescence | inhibition, % at 11.9 µM | 360,000 tested, 0.4% active;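 active = inhibition above a per-plate cutoff of the control wells' mean inhibition plus 3 SD, cut at about 5.5% in these data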
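Measured by: Kinase-Glo luciferase luminescence reporting remaining unconsumed ATP. Material: purified T. brucei MetRS enzyme. Doses: 11.9 µM compound single dose, 0.9% DMSO. Medium: HEPES buffer containing pyrophosphatase, BSA, spermine, DTT. Times: 15 min preincubation, 2 h reaction, all 25 °C. Reagent: methionine, ATP and bulk E. coli tRNA.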
HTR2A ag: activates the mouse 5-HT2A serotonin receptor; activation, % at 7.6 µM; CHO-K1 mHTR2A beta-arrestin complementation, luminescence; percent of 30 µM serotonin response; 360,000 tested, 0.66% active;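 active = activation above a run cutoff, the mean activation of all tested compounds plus 3 SD, cut at about 14% in these data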
AHR activator: human AHR activation | P35869 | AHR-responsive luciferase reporter cells, luminescence | activation, % at 5 µM | 320,000 tested, 2.5% active | AID 2796; in the data active = activation above about 47%
Target sequence (P35869 whole entry, looked up): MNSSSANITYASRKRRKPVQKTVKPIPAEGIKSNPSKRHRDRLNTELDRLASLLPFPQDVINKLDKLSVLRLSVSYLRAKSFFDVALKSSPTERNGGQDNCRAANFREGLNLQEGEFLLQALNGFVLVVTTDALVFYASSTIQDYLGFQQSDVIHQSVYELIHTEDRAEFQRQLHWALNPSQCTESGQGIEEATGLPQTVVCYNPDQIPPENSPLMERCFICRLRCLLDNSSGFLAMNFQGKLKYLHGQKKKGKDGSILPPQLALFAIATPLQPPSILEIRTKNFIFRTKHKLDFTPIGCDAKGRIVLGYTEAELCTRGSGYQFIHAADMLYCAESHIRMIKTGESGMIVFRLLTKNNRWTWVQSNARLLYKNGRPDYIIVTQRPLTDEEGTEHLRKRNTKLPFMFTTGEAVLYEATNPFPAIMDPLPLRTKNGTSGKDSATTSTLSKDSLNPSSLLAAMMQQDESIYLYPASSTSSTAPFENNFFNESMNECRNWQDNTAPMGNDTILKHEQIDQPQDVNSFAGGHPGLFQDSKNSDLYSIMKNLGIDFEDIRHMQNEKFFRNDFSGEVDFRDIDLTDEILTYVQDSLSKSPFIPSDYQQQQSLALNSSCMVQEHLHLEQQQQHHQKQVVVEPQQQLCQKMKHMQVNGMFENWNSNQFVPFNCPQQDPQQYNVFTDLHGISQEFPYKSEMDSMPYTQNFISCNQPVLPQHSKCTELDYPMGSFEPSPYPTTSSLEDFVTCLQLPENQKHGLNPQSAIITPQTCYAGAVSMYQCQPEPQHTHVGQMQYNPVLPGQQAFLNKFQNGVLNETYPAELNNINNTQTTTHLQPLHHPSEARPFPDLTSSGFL
MsrA inhibitor: inhibitors of bovine MsrA | purified bovine MsrA, absorbance read-out | inhibition, % at 15.5 µM | 360,000 tested, 0.75% active; in the data active = inhibition above about 4.5%
AI-2 QS modul: Vibrio harveyi AI-2 quorum sensing modulation. Vibrio harveyi JMH597 AI-2 luminescence/OD600 ratio, 9 h; active compounds read low; strain lacks LuxN and CqsS sensors; 0 = neutral-control median. activity change, % at 7.5 µM. 300,000 tested, 0.4% active; in the data active = activity change below about -75%, passing the limit was not always enough;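 also: luminescence divided by OD600 gain over 9 h not by final OD600 alone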
Hits are given with their value; – = inactive; · = no result given; ! = not active in a repeat. Compounds with a hit are over-represented: about 4.4% of the library has one in this group of screens.

SMILES	MsrA act	TbMetRS inhib	HTR2A ag	AHR activator	MsrA inhibitor	AI-2 QS modul
O=C1/C(=C/c2ccc([N+](=O)[O-])cc2)Oc2cc(O)ccc21	–	–	–	·	–	-83
CC(C)CC(=O)Nc1cccc(-c2cn3ccsc3n2)c1	–	–	–	–	–	–
O=C(Nc1ccc2c(c1)C(=O)NC2=O)c1cccc(C(F)(F)F)c1	–	–	–	53	–	–
COc1ccccc1CC(=O)c1ccc(OCc2ccccc2)cc1	–	–	–	48	–	–
C[C@@H](NC(=O)[C@@H]1CCCN1C(=O)[C@@H]1CCCN1C(=O)c1cccc2ccccc12)c1ccccc1	–	–	–	·	–	·
c1cncc(-c2nc3cc4ccccc4cc3[nH]2)c1	–	–	–	55.5	–	–
O=[N+]([O-])c1ccccc1COc1ccc(Cl)c2cccnc12	–	–	–	72	–	–
CN(C(=O)c1ccc(NC(=O)C2CCCN(C(=O)OC(C)(C)C)C2)cc1)C1CCC1 (centres undefined)	–	–	–	–	–	·
CC(=O)N1c2ccc3ccccc3c2C2C=CCC2C1c1ccc(Br)cc1 (centres undefined)	·	·	·	85	·	·
Cc1ccnc(N(C(=O)c2cccs2)C(=O)c2cccs2)c1	–	–	–	50	–	–
Cc1ccc(-c2[nH]nc(N)c2N=Nc2ccccc2C)cc1	–	–	–	62	–	–
O=C(Nc1nc2cc3c(cc2s1)OCO3)C1CCCCC1	–	–	–	–	–	–
O=[N+]([O-])c1cccc(-c2cn(-c3ccccc3)c(=S)[nH]2)c1	–	–	–	74	–	–
OCCCn1c(CCNc2nc(-c3ccc(F)cc3)cs2)nc2cc(C(F)(F)F)ccc21	–	–	–	50.7	–	–
CCCS(=O)(=O)n1nc(-c2ccc(OC)cc2)cc1N	–	–	–	–	–	–
CCOC(=O)c1sc(=S)n(-c2cc(F)ccc2F)c1N	–	–	–	–	–	–
COc1cccc(CC(=O)OCC(=O)c2cc(OC)ccc2OC)c1	–	–	–	–	–	·
COc1ccccc1C(=O)Nc1ccc2ccccc2c1	–	–	–	56.4	–	–
COc1cccc(OC)c1NC(=O)Cc1nn(C)c(=O)c2ccccc12	–	–	–	–	–	–
Cc1cccc(C)c1-n1nnnc1C(c1ccnc2ccccc12)N(C)Cc1ccccc1 (centres undefined)	–	–	–	·	–	·
CCc1ccc(Nc2cnn(-c3nc4ccccc4s3)c(=O)c2Cl)cc1	–	–	–	49	–	–
COc1ccc(/C=C/C(=O)c2ccc(C(=O)/C=C/c3ccc(OC)c(OC)c3)cc2)cc1OC	–	–	–	·	–	–
COc1ccc(-c2cc(-c3c(O)c(OC)c4occc4c3OC)[nH]n2)cc1OC	–	–	–	–	–	–
CC1CC1c1ccc(/C=C(\C#N)C(=O)Nc2cc(Cl)ccc2Cl)o1 (centres undefined)	–	–	–	60	–	–
Cc1ccc2c(c1)c(-c1ccccc1)nc1nncn12	–	–	–	53	–	–
SMILES	MsrA act	TbMetRS inhib	HTR2A ag	AHR activator	MsrA inhibitor	AI-2 QS modul
Cc1c(/C=N/NC(=O)c2ccccc2O)c2ccccn2c1C(=O)c1ccc(F)cc1	–	–	–	53	–	–
COC(=O)[C@H](N[C@H](/C=C/c1ccccc1)[C@@H](O)Cc1ccccc1)c1ccccc1	·	·	·	·	–	·
Cc1cc(-c2ccccc2)n2ncc(-c3ccccc3)c2n1	–	–	–	57	–	–
CCCCNC(=O)c1nc(-c2ccc(C(F)(F)F)cc2)oc1-c1ccccc1	·	–	–	·	–	·
CCOc1ccc(S(=O)(=O)NCc2ccc3c(c2)OCO3)cc1NC(C)=O	–	–	–	–	–	–
CCCCc1ccc(S(=O)(=O)Nc2nnc(C)s2)cc1	–	–	–	–	–	-98
CCCCN1C(=O)C(CC(=O)NCc2ccco2)CC(C(=O)N2CCOCC2)=C1C (centres undefined)	–	–	–	·	–	·
COCCn1nnnc1SCC(=O)Nc1ccc2c(c1)OCO2	–	–	–	68	–	–
CCNC(=O)N1CCN(c2ccc(N3CCN(C(=O)NCC)[C@@H](C)C3)c(C)c2)[C@@H](C)C1	·	·	·	·	–	·
O=C(Nc1ccc2c(c1)OCCO2)c1oc2ccccc2c1NC(=O)C1CC1	–	–	–	–	–	–
COc1ccccc1NC(=O)Cn1ncc2c1-c1ccccc1OC2	–	–	–	59	–	–
COc1ccccc1NC(=O)c1cc(C)nc2ccccc12	–	–	–	74	–	–
CCCCOc1ccc(C(=O)NC2CCCCN(CCC)C2=O)cc1 (centres undefined)	·	·	·	·	–	·
Cc1c(/C=N/NC(=O)c2ccc(O)cc2)c2ccccn2c1C(=O)c1ccc(F)cc1	–	–	–	–	–	–
O=C(O)c1ccccc1-c1nc2ccccc2c(=O)n1O	–	–	–	–	–	–
O=C(Cc1ccc(NC(=O)C2CCN(C(=O)C3CC3)CC2)cc1)Nc1cccc(C(=O)N2CCCC2)c1	–	–	–	·	–	·
CC(C)(C)c1nnc(NC(=O)c2cc(-c3ccccc3)nc3ccccc23)s1	–	–	–	–	–	–
CN1CCN(c2ccccc2NC(=O)c2cc(Br)ccc2Cl)CC1	–	–	–	55	–	–
O=C(/C=C/c1ccccc1)NCCC1=CCCCC1	–	–	–	–	–	-85.8
Cc1c(C(=O)N2CCCC2)c(S(=O)(=O)N2CCN(c3ccccc3F)CC2)c(C)n1C	–	–	–	–	–	–
Cc1ccc2nc(SCC3CCCCO3)[nH]c2c1 (centres undefined)	–	–	–	51	–	–
O=C(Nc1ccc(Br)c(Cl)c1)c1ccco1	–	–	–	75	–	–
O=c1[nH]c(-c2cccnc2)nc2sc(-c3ccccc3)cc12	–	–	–	75.0	–	–
CC1CCN(S(=O)(=O)c2c[nH]c(=O)[nH]c2=O)CC1	–	–	–	–	–	–
CC1CN(CC(=O)NCc2ccc(F)cc2)CC(C)O1 (centres undefined)	–	–	–	–	–	–
SMILES	MsrA act	TbMetRS inhib	HTR2A ag	AHR activator	MsrA inhibitor	AI-2 QS modul
Cn1c(=O)n(CCc2ccccc2)c(=O)c2c1nc1n2CCCN1CCc1ccccc1	–	–	–	82.8	–	–
Cc1cn(-c2cc(C(=O)Nc3ccc(C)c(NC(=O)C(=O)c4c[nH]c5ccccc45)c3)cc(C(F)(F)F)c2)cn1	–	–	17!	–	–	–
CSc1ccc(S(=O)(=O)NCC(=O)OCC(=O)N(C)CC(=O)Nc2ccc(F)cc2)cc1[N+](=O)[O-]	–	–	–	·	–	·
COc1ccc(NC(=O)N(C)[C@H]2C[C@H]3c4[nH]c5c(-c6ccccc6)cccc5c4CCN3C(=O)[C@H]2[C@H](C)O)cc1	·	·	·	·	–	·
O=C(/C=C/c1ccccc1)NC(=O)c1ccccc1O	–	–	–	–	–	–
COc1ccc(-c2nn(-c3ccccc3)cc2C(N)=O)cc1OC	–	–	–	75	–	·
